{"source": "ChEMBL document CHEMBL4257464", "about": "“Development of NMR and thermal shift assays for the evaluation of Mycobacterium tuberculosis isocitrate lyase inhibitors” (Medchemcomm, 2017)", "key": {"[1]": {"biological_target": "T1, Isocitrate lyase 1 (Mycobacterium tuberculosis (strain CDC 1551 / Oshkosh)) (UniProt P9WKK6)", "T1 sequence (whole entry)": "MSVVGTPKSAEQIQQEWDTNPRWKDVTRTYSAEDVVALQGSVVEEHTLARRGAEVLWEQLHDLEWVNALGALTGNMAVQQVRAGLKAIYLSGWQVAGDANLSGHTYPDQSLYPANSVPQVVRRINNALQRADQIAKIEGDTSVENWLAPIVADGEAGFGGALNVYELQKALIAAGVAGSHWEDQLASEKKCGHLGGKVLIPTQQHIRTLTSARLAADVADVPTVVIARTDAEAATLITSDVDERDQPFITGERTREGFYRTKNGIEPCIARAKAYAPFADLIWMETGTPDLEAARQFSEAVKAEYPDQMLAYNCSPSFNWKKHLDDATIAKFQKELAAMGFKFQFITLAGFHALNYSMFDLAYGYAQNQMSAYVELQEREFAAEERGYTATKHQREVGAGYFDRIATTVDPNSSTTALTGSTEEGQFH", "test": "Inhibition of Mycobacterium tuberculosis ICL1 expressed in Escherichia coli BL21(DE3) at 100 uM using DL-isocitrate as substrate incubated for 25 mins in presence of MgCl2 by 1H NMR method", "in_short": "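Direct 1H NMR time course at 500 MHz, 300 K, with excitation-sculpting water suppression. Sample: 190 nM ICL1, 1 mM DL-isocitrate, 5 mM MgCl2, 100 μM inhibitor, 50 mM Tris-D11 pH 7.5 in 90% H2O/10% D2O. Substrate consumption and product formation are tracked directly. Initial rates come from linear fits up to 20% turnover. Run in triplicate.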"}, "[2]": {"biological_target": "T1, Isocitrate lyase 1 (Mycobacterium tuberculosis (strain CDC 1551 / Oshkosh))", "test": "Binding affinity to Mycobacterium tuberculosis ICL1 expressed in Escherichia coli BL21(DE3) assessed as increase in melting temperature at 1 mM in presence of MgCl2 by SYPRO orange dye based fluorescence assay"}, "Isocitrate lyase 1 [3]": {"biological_target": "T2, Isocitrate lyase 1 (Mycobacterium tuberculosis (strain CDC 1551 / Oshkosh), UniProt P9WKK6)", "T2 sequence (P9WKK6 whole entry)": "T1 sequence (whole entry)", "test": "Inhibition of Mycobacterium tuberculosis ICL1 expressed in Escherichia coli BL21(DE3) using DL-isocitrate as substrate incubated for 25 mins in presence of MgCl2 by 1H NMR method", "in_short": "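1H NMR assay at 500 MHz, 300 K, water-suppressed spectra recorded over time. Sample: 190 nM ICL1, 1 mM DL-isocitrate, 5 mM MgCl2, varying inhibitor concentrations, 50 mM Tris/Tris-D11 pH 7.5 in 90% H2O/10% D2O. Initial rates from linear fits up to 20% turnover; IC50 from a 3-parameter sigmoid fit. Triplicate measurements, errors given as SD.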"}, "[4]": {"biological_target": "T1, Isocitrate lyase 1 (Mycobacterium tuberculosis (strain CDC 1551 / Oshkosh))", "test": "Binding affinity to Mycobacterium tuberculosis ICL1 expressed in Escherichia coli BL21(DE3) assessed as melting temperature at 1 mM in presence of MgCl2 by SYPRO orange dye based fluorescence assay (reference value: 43 degC)"}, "Isocitrate lyase 1 [5]": {"biological_target": "T2, Isocitrate lyase 1", "test": "Inhibition of Mycobacterium tuberculosis ICL1"}}, "note": "Active and inactive are the calls of the source. The calls are words filed in the database; no cut-off is given here. Where a SMILES comes first, the peptide text is derived from it. The star is where a group is joined. Cbz = O=C(OCc1ccccc1)*"}
{"smiles": "CCCCCCc1cc(C(=O)Cc2cc3ccccc3o2)c(O)cc1O", "values": [{"measurement": "inhibition", "setting": "[1]", "result": "inactive"}]}
{"smiles": "O=C(O)CNC(=O)c1ccc(NC(=O)/C(=C/c2ccccc2)NC(=O)c2ccccc2)cc1", "values": [{"measurement": "ΔTm", "setting": "[2]", "result": "> 0.5", "unit": "°C"}]}
{"smiles": "CCOC(=O)c1cc2cc(CC(=O)c3ccc(OC)cc3O)ccc2o1", "values": [{"measurement": "inhibition", "setting": "[1]", "result": "inactive"}]}
{"smiles": "NC(Cc1c[nH]c2ccccc12)C(=O)NCc1ccco1", "note": "(stereo not given)", "values": [{"measurement": "ΔTm", "setting": "[2]", "result": "> 0.5", "unit": "°C"}]}
{"smiles": "CC(Oc1ccc2c3c(c(=O)oc2c1)CCC3)C(=O)NCC1CCC(C(=O)O)CC1", "note": "(stereo not given)", "values": [{"measurement": "ΔTm", "setting": "[2]", "result": "> 0.5", "unit": "°C"}]}
{"smiles": "CCOC(=O)c1cc2cc(CC(=O)c3ccc(O)cc3O)ccc2o1", "values": [{"measurement": "IC50", "setting": "Isocitrate lyase 1 [3]", "result": "> 100", "unit": "µM"}, {"measurement": "inhibition", "setting": "[1]", "result": "Active"}, {"measurement": "ΔTm", "setting": "[2]", "result": "> 0.5", "unit": "°C"}]}
{"smiles": "CCc1cc(C(=O)Cc2cc3ccccc3o2)c(O)cc1OC", "values": [{"measurement": "inhibition", "setting": "[1]", "result": "inactive"}]}
{"smiles": "CCOC(=O)c1ccc(CC(=O)c2oc3cc(O)ccc3c2C)o1", "values": [{"measurement": "IC50", "setting": "Isocitrate lyase 1 [3]", "result": "> 100", "unit": "µM"}, {"measurement": "inhibition", "setting": "[1]", "result": "Active"}, {"measurement": "ΔTm", "setting": "[2]", "result": "> 0.5", "unit": "°C"}]}
{"smiles": "O=C(O)CC[N+](=O)[O-]", "values": [{"measurement": "IC50", "setting": "Isocitrate lyase 1 [3]", "result": 14.7, "unit": "µM"}, {"measurement": "inhibition", "setting": "[1]", "result": "Active"}, {"measurement": "Tm", "setting": "[4]", "result": 40.9, "unit": "°C"}]}
{"smiles": "COC(=O)/C=C/C(=O)c1ccc(OC)cc1", "values": [{"measurement": "IC50", "setting": "Isocitrate lyase 1 [3]", "result": 250, "unit": "µM"}, {"measurement": "inhibition", "setting": "[1]", "result": "inactive"}, {"measurement": "IC50", "setting": "Isocitrate lyase 1 [5]", "result": 30.9, "unit": "µM"}, {"measurement": "Tm", "setting": "[4]", "result": 37.6, "unit": "°C"}]}
{"smiles": "CCCc1cc(C(=O)Cc2cc3ccccc3o2)c(O)cc1OC", "values": [{"measurement": "inhibition", "setting": "[1]", "result": "inactive"}]}
{"smiles": "Nc1ccc(C(=O)CC(=O)Nc2cc(C(=O)O)cc(C(=O)O)c2)cc1", "values": [{"measurement": "ΔTm", "setting": "[2]", "result": "> 0.5", "unit": "°C"}]}
{"smiles": "O=C(O)C1=CC=C(COc2ccc3ccc(=O)oc3c2)C1", "values": [{"measurement": "ΔTm", "setting": "[2]", "result": "> 0.5", "unit": "°C"}]}
{"smiles": "COc1ccc(CC(=O)Nc2ccc(O)cc2C(=O)O)cc1", "values": [{"measurement": "ΔTm", "setting": "[2]", "result": "> 0.5", "unit": "°C"}]}
{"smiles": "NC(CC(=O)O)c1cccnc1", "note": "(stereo not given)", "values": [{"measurement": "ΔTm", "setting": "[2]", "result": "> 0.5", "unit": "°C"}]}
{"smiles": "COc1ccc2oc(C(=O)OCC(=O)c3ccc(C)s3)c(C)c2c1", "values": [{"measurement": "inhibition", "setting": "[1]", "result": "inactive"}]}
{"smiles": "COc1ccc(OCC(=O)c2c(O)cc(O)cc2O)cc1", "values": [{"measurement": "ΔTm", "setting": "[2]", "result": "> 0.5", "unit": "°C"}]}
{"smiles": "COc1cc(OC)c(C(=O)COC(=O)c2oc3ccccc3c2C)c(OC)c1", "values": [{"measurement": "inhibition", "setting": "[1]", "result": "inactive"}]}
{"smiles": "O=C(O)COc1ccc(C(=O)Cc2ccc3c(c2)OCCCO3)c(O)c1", "values": [{"measurement": "ΔTm", "setting": "[2]", "result": "> 0.5", "unit": "°C"}]}
{"smiles": "CC(C)C(NC(=O)OCc1ccccc1)C(=O)NCC(=O)NC(Cc1c[nH]c2ccccc12)C(=O)O", "note": "(stereo not drawn) (Cbz-Val-Gly-Trp-OH; configuration not given here)", "values": [{"measurement": "ΔTm", "setting": "[2]", "result": "> 0.5", "unit": "°C"}]}
{"smiles": "O=C(Cc1ccc2cccnc2c1)c1ccc(O)cc1O", "values": [{"measurement": "ΔTm", "setting": "[2]", "result": "> 0.5", "unit": "°C"}]}
{"smiles": "CC(C)[C@H](NC(=O)COc1ccc(C(=O)COc2ccccc2)c(O)c1)C(=O)O", "values": [{"measurement": "ΔTm", "setting": "[2]", "result": "> 0.5", "unit": "°C"}]}
{"smiles": "Nc1ccc([C@H](O)[C@@H](N)CO)cc1", "values": [{"measurement": "ΔTm", "setting": "[2]", "result": "> 0.5", "unit": "°C"}]}
{"smiles": "C=C(CC(=O)O)C(=O)O", "note": "[ITACONATE]", "values": [{"measurement": "IC50", "setting": "Isocitrate lyase 1 [3]", "result": 29.4, "unit": "µM"}, {"measurement": "inhibition", "setting": "[1]", "result": "Active"}, {"measurement": "Tm", "setting": "[4]", "result": 53.3, "unit": "°C"}]}
{"smiles": "CCCc1cc(C(=O)Cc2cc3ccccc3o2)c(O)cc1O", "values": [{"measurement": "ΔTm", "setting": "[2]", "result": "> 0.5", "unit": "°C"}]}
{"smiles": "CCOC(=O)c1oc2ccc(CC(=O)c3c(C)cc(O)cc3O)cc2c1C", "values": [{"measurement": "inhibition", "setting": "[1]", "result": "inactive"}]}
{"smiles": "O=C(O)C(=O)CBr", "note": "[BROMOPYRUVATE]", "values": [{"measurement": "IC50", "setting": "Isocitrate lyase 1 [3]", "result": 17.5, "unit": "µM"}, {"measurement": "inhibition", "setting": "[1]", "result": "Active"}, {"measurement": "Tm", "setting": "[4]", "result": 52.5, "unit": "°C"}]}
{"smiles": "COc1ccc(O)c(C(=O)CC(=O)c2ccccc2)c1", "values": [{"measurement": "ΔTm", "setting": "[2]", "result": "> 0.5", "unit": "°C"}]}
{"smiles": "O=C(COc1ccccc1Br)c1ccc(O)cc1O", "values": [{"measurement": "ΔTm", "setting": "[2]", "result": "> 0.5", "unit": "°C"}]}
{"smiles": "COc1ccc(C(=O)COC(=O)c2oc3ccc(OC)cc3c2C)c(OC)c1", "values": [{"measurement": "inhibition", "setting": "[1]", "result": "inactive"}]}
{"smiles": "CCCCc1cc(C(=O)Cc2cc3ccccc3o2)c(O)cc1O", "values": [{"measurement": "inhibition", "setting": "[1]", "result": "inactive"}]}
{"smiles": "Cc1ccc(C(=O)CC(=O)c2ccco2)c(O)c1", "values": [{"measurement": "ΔTm", "setting": "[2]", "result": "> 0.5", "unit": "°C"}]}
